Experimental findings from ChEMBL document CHEMBL3217465, “Development of a phosphatase-resistant, L-tyrosine derived LPA1/LPA3 dual antagonist” (Medchemcomm, 2011) are described below.

Data set [1] relates to A-431. The data set can be described thus: Antagonist activity at LPA receptor in human A431 cells assessed as inhibition of LPA-induced intracellular calcium mobilization at 10 uM by Fluo-3 AM-staining based FLIPR assay. Format: cell-based. A digest of the protocol: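 A431 human epithelial carcinoma cells, which express LPA1–3 receptor mRNAs, were tested with the test compound at a single concentration of 10 μM against a single concentration of 1-oleoyl LPA. The read-out was inhibition of LPA-induced intracellular calcium release.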
For orientation: Calcium flux is commonly read through the fluorescence of an indicator in the cells.

The target in data set [2] is Lysophosphatidic acid receptor 1 (Homo sapiens, UniProt Q92633). The data set can be described thus: Competitive antagonist activity at human LPA1 receptor overexpressed in CHO cells assessed as inhibition of LPA-induced [35S]GTPgammaS binding by liquid scintillation counting. Format: functional, cell-based. In a few lines:
(§1)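 GTP[γ-³⁵S] binding was measured in membrane fractions containing hLPA1 or hLPA3 from over-expressing CHO cells. LPA concentration-effect curves were run at increasing antagonist concentrations, and Schild analysis was derived from these curves.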
Background: Binding of GTPγS marks nucleotide exchange on a G protein.

Data set [3] concerns the target T1, Lysophosphatidic acid receptor 3 (Homo sapiens, UniProt Q9UBY5).
T1 sequence (Q9UBY5 whole entry): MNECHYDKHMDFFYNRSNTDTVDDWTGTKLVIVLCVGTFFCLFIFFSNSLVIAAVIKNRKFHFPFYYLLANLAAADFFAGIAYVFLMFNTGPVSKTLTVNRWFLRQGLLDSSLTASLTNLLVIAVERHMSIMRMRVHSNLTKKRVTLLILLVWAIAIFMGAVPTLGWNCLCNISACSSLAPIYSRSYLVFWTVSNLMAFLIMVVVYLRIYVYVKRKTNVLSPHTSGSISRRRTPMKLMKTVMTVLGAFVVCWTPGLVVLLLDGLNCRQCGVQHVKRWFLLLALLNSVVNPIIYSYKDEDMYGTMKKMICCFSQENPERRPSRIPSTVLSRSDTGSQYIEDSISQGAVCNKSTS
The data set can be described thus: (§2) Competitive antagonist activity at N-terminal 3XHA-tagged human LPA3 receptor overexpressed in CHO cells assessed as inhibition of LPA-induced [35S]GTPgammaS binding by liquid scintillation counting. Format: functional, cell-based. A digest of the protocol:
as §1

Data set [4] concerns the target T2, Lysophosphatidic acid receptor 3 (Homo sapiens) (UniProt Q9UBY5).
T2 sequence (whole entry): T1 sequence (Q9UBY5 whole entry)
The description is as §2. Format: functional, cell-based. In a few lines: as §1

The target in data set [5] is Lysophosphatidic acid receptor 1/lysophosphatidic acid receptor 3 (Rattus norvegicus, UniProt Q8K5E0+P61794). The data set can be described thus: Antagonist activity at LPAR1/LPAR3 in rat glioma C62B cells assessed as inhibition of LPA-induced reduction in isoproterenol-stimulated [3H]cAMP accumulation by liquid scintillation counting. Format: functional, cell-based. In a few lines:
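C62B cells were grown to confluence and labelled with [³H]adenine for 1 h to label ATP pools. They were then stimulated for 2 min with isoproterenol (10 μM), with or without 18:1 LPA (100 nM), and with or without antagonist. Antagonist was given at increasing concentrations to obtain dose-response curves of the block of LPA inhibition of cAMP accumulation.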
(Changes in cAMP serve as a functional read-out for many G protein-coupled receptors.)

The target of data set [6] is T3, Lysophosphatidic acid receptor 3 (Rattus norvegicus) (UniProt Q8K5E0).
T3 sequence (whole entry): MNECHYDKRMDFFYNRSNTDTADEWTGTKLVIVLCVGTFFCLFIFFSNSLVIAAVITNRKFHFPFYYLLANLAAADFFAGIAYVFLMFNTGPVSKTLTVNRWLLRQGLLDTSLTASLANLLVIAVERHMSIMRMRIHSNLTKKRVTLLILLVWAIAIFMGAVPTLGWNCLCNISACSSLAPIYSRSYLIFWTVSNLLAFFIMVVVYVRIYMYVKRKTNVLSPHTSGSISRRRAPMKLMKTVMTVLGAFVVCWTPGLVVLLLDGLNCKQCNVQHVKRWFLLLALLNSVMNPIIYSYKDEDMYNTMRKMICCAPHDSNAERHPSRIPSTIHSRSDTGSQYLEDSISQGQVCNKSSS
In words: Antagonist activity at LPAR3 in rat glioma C62B cells assessed as inhibition of LPA3 agonist-induced reduction in isoproterenol-stimulated [3H]cAMP accumulation by liquid scintillation counting. Format: functional, cell-based.

Data set [7] in a line: Half life in Wistar rat at 20 mg/kg, iv by LC-MS/MS analysis. Format: ADME, organism-based. Also on record: dose 20 mg/kg, route intravenous. The conditions noted are these: in vivo.
Data set [8] deals with Lysophosphatidic acid receptor 2 (Homo sapiens) (UniProt Q9HBW0). The data set can be described thus: Antagonist activity at LPAR2 receptor (unknown origin) assessed as inhibition of LPA-induced [35S]GTPgammaS binding by liquid scintillation counting. Format: functional.

Calls of active or inactive are those of the source. The calls are words filed in the database; no cut-off is given here.

Sequence of Lysophosphatidic acid receptor 1 (Q92633 whole entry): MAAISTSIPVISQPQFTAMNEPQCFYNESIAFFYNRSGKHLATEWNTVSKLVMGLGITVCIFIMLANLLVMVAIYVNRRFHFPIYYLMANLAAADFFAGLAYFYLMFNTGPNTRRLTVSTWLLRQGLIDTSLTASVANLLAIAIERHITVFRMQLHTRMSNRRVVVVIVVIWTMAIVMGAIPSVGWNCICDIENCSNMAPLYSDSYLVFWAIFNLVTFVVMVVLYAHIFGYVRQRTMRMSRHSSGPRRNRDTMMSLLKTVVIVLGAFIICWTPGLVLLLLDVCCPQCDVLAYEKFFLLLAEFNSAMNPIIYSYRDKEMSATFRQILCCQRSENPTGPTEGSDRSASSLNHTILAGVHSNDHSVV
Sequence of Lysophosphatidic acid receptor 2 (Homo sapiens) (Q9HBW0 whole entry): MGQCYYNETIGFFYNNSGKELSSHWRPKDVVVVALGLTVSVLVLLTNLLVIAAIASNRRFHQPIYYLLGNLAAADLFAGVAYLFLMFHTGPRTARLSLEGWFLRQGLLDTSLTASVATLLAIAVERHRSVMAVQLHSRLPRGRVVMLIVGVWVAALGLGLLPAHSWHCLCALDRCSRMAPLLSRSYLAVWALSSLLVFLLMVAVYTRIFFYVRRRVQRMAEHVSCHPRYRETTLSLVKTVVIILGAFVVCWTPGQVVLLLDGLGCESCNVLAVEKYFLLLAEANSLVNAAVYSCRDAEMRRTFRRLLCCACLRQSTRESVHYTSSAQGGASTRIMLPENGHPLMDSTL

On to `CCCCCCCCCCCCCCCC(=O)N[C@@H](/C=C(\F)P(=O)(O)O)Cc1ccc(OCc2cc(OCC(F)(F)F)ccn2)cc1`, for which the inhibition result in data set [1] was “Active”.

In general, Ki refers to a dissociation constant, usually derived from enzyme kinetics or from competition with a known ligand. In the case of `CCCCCCCCCCCCCCCCCC(=O)N[C@@H](COP(=O)(O)O)Cc1ccc(OCc2cc(OCC(F)(F)F)ccn2)cc1`, the values for the Ki in data set [2] and in data set [3] were 0.084 µM and 0.048 µM, respectively.

`Cc1noc(-c2ccc(CSCCC(=O)O)cc2)c1NC(=O)OC(C)c1ccccc1Cl` (stereo not given): the inhibition entry in data set [2] and in data set [4] was “Active” each time.

As to `CCCCCCCCCCCCCCCC(=O)N[C@H](Cc1ccc(OCc2cc(OCC(F)(F)F)ccn2)cc1)CC(F)P(=O)(O)O` (stereo not given in full), the inhibition entry in data set [1] was “Active”.

One may read the half-life as how long it takes for the measured level to halve. High values mean slow loss, low ones fast loss. For `CCCCCCCCCCCCCCCC(=O)N[C@@H](/C=C/P(=O)(O)O)Cc1ccc(OCc2cc(OCC(F)(F)F)ccn2)cc1`, the inhibition entry in data set [1] is “Active”. Further, the Ki in data set [2] worked out at 0.143 µM; in data set [3], 0.512 µM; in data set [5] it was 0.011 µM. The inhibition entry in data set [2], in data set [4] and in data set [6] was “Dose-dependent effect” each time. This compound also registered a half-life in data set [7] of 1.5 h. Besides, in data set [8], the inhibition entry was “inactive”.
